Measured values: ChEMBL document CHEMBL1135165, “Pyrrolidine-5,5-trans-lactams as novel mechanism-based inhibitors of human cytomegalovirus protease. Part 3: potency and plasma stability” (Bioorg Med Chem Lett, 2002)

Tests used:
[1] = Half life in human plasma was reported; assay type: ADME, cell-free
[2] = target: T1, Capsid scaffolding protein (Human cytomegalovirus (strain AD169) (HHV-5) (Human herpesvirus 5), UniProt P16753); assay: Tested in vitro for inhibitory activity against Protease; design: species or system Human betaherpesvirus 5
T1 sequence (P16753 whole entry): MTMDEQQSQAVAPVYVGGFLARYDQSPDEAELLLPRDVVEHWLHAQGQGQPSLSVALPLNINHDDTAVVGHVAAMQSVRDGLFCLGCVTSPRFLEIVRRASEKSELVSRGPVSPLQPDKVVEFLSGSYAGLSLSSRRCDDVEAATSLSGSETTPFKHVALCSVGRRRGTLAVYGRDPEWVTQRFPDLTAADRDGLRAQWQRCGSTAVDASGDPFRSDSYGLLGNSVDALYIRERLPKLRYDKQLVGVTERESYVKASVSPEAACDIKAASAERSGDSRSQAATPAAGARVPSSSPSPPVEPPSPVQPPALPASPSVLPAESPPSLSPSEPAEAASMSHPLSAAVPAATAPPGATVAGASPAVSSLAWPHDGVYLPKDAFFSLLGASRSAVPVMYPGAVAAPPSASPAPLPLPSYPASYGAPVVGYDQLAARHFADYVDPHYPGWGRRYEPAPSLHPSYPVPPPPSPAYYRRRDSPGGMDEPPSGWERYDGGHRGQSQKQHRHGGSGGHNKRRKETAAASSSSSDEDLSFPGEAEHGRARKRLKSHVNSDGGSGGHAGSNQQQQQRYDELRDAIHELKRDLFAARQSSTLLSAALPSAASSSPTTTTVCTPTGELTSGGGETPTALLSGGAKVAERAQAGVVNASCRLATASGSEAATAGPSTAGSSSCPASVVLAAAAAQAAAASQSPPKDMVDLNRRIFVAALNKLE
Method in brief: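 Human cytomegalovirus protease inhibition was measured in a p-nitroanilide (pNA) chromogenic substrate assay. Values are reported as IC50 in μM, with Ki also given for some compounds.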

Row | SMILES | half-life [1] [h] | IC50 [2] [µM]
1 | CC1CC1C(=O)N1C(=O)[C@@H](C)[C@@H]2[C@@H]1CCN2C(=O)[C@@H]1CCCN1S(=O)(=O)c1cccc2c(N(C)C)cccc12 (stereo partly drawn) | 2.5 | 1.4
2 | C[C@@H]1C(=O)N(C(=O)C2C(C)(C)C2(C)C)[C@H]2CCN(C(=O)OCc3ccccc3)[C@H]12 | 33 | > 500
3 | C[C@@H]1[C@H](C)[C@@H]1C(=O)N1C(=O)[C@@H](C)[C@@H]2[C@@H]1CCN2C(=O)OCc1ccccc1 | 9.8 | 72
4 | COC(=O)N1C(=O)[C@@H](C)[C@@H]2[C@@H]1CCN2C(=O)OCc1ccccc1 | 0.833 | 148
5 | C[C@@H]1C(=O)N(C(=O)C(C)(C)C)[C@H]2CCN(C(=O)OCc3ccccc3)[C@H]12 | 3.7 | > 500
6 | C[C@@H]1C(=O)N(C(=O)C2CC2)[C@H]2CCN(C(=O)[C@@H]3CCCN3S(=O)(=O)c3cccc4c(N(C)C)cccc34)[C@H]12 | 5 | 
7 | CNC(=O)N1C(=O)[C@@H](C)[C@@H]2[C@@H]1CCN2C(=O)OCc1ccccc1 | > 24 | > 500
8 | CC1CC1C(=O)N1C(=O)[C@@H](C)[C@@H]2[C@@H]1CCN2C(=O)OCc1ccccc1 (stereo partly drawn) | 2.6 | 16
9 | C[C@@H]1C(=O)N(S(C)(=O)=O)[C@H]2CCN(C(=O)OCc3ccccc3)[C@H]12 | < 0.0833 | ~500
10 | C[C@@H]1C(=O)N(C(=O)NCc2ccccc2)[C@H]2CCN(C(=O)[C@@H]3CCCN3S(=O)(=O)c3cccc4c(N(C)C)cccc34)[C@H]12 | > 33 | 6.6
11 | C[C@@H]1C(=O)N(C(=O)C2CC2)[C@H]2CCN(C(=O)OCc3ccccc3)[C@H]12 | 1.4 | 9
12 | C[C@@H]1C(=O)N(c2nccs2)[C@H]2CCN(C(=O)[C@@H]3CCCN3S(=O)(=O)c3cccc4c(N(C)C)cccc34)[C@H]12 | > 50 | 2.1
13 | CC(=O)N1C(=O)[C@@H](C)[C@@H]2[C@@H]1CCN2C(=O)OCc1ccccc1 | 0.9 | 
14 | C[C@@H]1C(=O)N(C(=O)NCc2ccccc2)[C@H]2CCN(C(=O)OCc3ccccc3)[C@H]12 | 12 | 250
15 | CC(=O)N1C(=O)C(C)(C)[C@@H]2[C@@H]1CCN2C(=O)OCc1ccccc1 | 6.5 | > 500
16 | C[C@@H]1C(=O)N(C(=O)C2C(C)(C)C2(C)C)[C@H]2CCN(C(=O)[C@@H]3CCCN3S(=O)(=O)c3cccc4c(N(C)C)cccc34)[C@H]12 | > 24 | > 100
17 | CNC(=O)N1C(=O)[C@@H](C)[C@@H]2[C@@H]1CCN2C(=O)[C@@H]1CCCN1S(=O)(=O)c1cccc2c(N(C)C)cccc12 | 12 | 22
18 | COP(=O)(OC)N1C(=O)[C@@H](C)[C@@H]2[C@@H]1CCN2C(=O)OCc1ccccc1 | > 24 | > 500
19 | C[C@@H]1C(=O)N(c2ccc([N+](=O)[O-])cc2)[C@H]2CCN(C(=O)[C@@H]3CCCN3S(=O)(=O)c3cccc4c(N(C)C)cccc34)[C@H]12 |  | 41
20 | C[C@@H]1C(=O)N(c2nccs2)[C@H]2CCN(C(=O)OCc3ccccc3)[C@H]12 | 44 | ~500
21 | C[C@@H]1C(=O)N(c2ccc([N+](=O)[O-])cc2)[C@H]2CCN(C(=O)OCc3ccccc3)[C@H]12 | 40 | ~500
22 | C[C@@H]1[C@H](C)[C@@H]1C(=O)N1C(=O)[C@@H](C)[C@@H]2[C@@H]1CCN2C(=O)[C@@H]1CCCN1S(=O)(=O)c1cccc2c(N(C)C)cccc12 | 20 | 5.1
23 | C[C@@H]1C(=O)N(c2ccc([N+](=O)[O-])cc2[N+](=O)[O-])[C@H]2CCN(C(=O)OCc3ccccc3)[C@H]12 | > 24 | ~500
